“And” between values parts separate entries of the source, which are not always exact repeats. Identical values can stand only once.
biological target: T1, D(2) dopamine receptor (Homo sapiens, UniProt P14416); assay: Displacement of [3H]-sulpiride from human dopamine D2 receptor expressed in HEK293 cells at 0.1 uM after 150 mins by liquid scintillation counting; type: cell-based
Summary of the method: (§1)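 Transiently PEI-transfected HEK293 cells expressing human D2R or D3R, serum-free, rinsed ice-cold. Each ligand at a single concentration competed at 4 °C for 150 min with [³H]-sulpiride: 2.2 nM for D2R, 4.4 nM for D3R. Unbound label removed by three washes in ice-cold MEM/10 mM HEPES pH 7.4. Cells were lysed in 1% SDS and bound radioactivity read by liquid scintillation.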

T1 sequence (P14416 whole entry): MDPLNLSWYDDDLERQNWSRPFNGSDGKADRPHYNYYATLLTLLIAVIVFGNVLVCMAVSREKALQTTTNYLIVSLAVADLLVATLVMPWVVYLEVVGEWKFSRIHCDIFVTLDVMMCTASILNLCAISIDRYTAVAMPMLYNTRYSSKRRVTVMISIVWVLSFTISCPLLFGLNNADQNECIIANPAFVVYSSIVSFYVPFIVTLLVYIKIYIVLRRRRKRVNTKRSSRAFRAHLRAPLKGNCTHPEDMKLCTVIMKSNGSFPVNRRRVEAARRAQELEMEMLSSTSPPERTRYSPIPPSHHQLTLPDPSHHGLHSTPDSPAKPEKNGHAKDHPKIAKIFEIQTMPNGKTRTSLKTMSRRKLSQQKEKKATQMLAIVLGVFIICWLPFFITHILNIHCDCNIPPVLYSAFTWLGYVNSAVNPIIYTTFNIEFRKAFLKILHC

inhibition | Compound
7.8% and 17.9% | Clc1ccc(N2CCN(CCCCNc3noc(-c4ccccn4)n3)CC2)c(Cl)c1
5.6% and 5.4% | COc1ccccc1-c1nc(NCCCCN2CCN(c3ccc(Cl)cc3Cl)CC2)no1
19.8% | FC(F)(F)c1cccc(N2CCN(CCCCNc3noc(-c4ccccc4)n3)CC2)c1
-2.6% and 8.3% | Clc1ccc(N2CCN(CCCCNc3noc(-c4ccccc4)n3)CC2)cc1
8.8% and 22.8% | N#Cc1ccc(-c2nc(NCCCCN3CCN(c4ccc(Cl)cc4Cl)CC3)no2)cc1
69.8% | Fc1ccccc1N1CCN(CCCCNc2noc(-c3ccccc3)n2)CC1
15.2% and 40% | Clc1ccc(-c2nc(NCCCCN3CCN(c4ccc(Cl)cc4Cl)CC3)no2)cc1
12.7% | Clc1ccc(N2CCN(CCCCNc3noc(-c4ccc(Br)cc4)n3)CC2)c(Cl)c1
28.3% and 40.4% | Clc1cccc(-c2nc(NCCCCN3CCN(c4ccc(Cl)cc4Cl)CC3)no2)c1

biological target: T1, D(2) dopamine receptor; assay: Displacement of [3H]-sulpiride from human dopamine D2 receptor expressed in HEK293 cells at 1 uM after 150 mins by liquid scintillation counting; type: cell-based; summary of the method: as §1

inhibition | Compound
50.1% | CCCN(CCCCN1CCN(c2cccc(Cl)c2Cl)CC1)c1noc(-c2ccccc2)n1
10.6% | CCCN(CCCCN1CCN(c2ccccc2F)CC1)c1noc(-c2ccccc2)n1
17.8% | CCCN(CCCCN1CCN(c2cccc(C(F)(F)F)c2)CC1)c1noc(-c2ccccc2)n1
-0.6% | CCCN(CCCCN1CCN(c2ccc(Cl)cc2Cl)CC1)c1noc(-c2ccccc2)n1

species: Homo sapiens; assay: Selectivity ratio of Ki for human dopamine D2 receptor to Ki for human dopamine D3 receptor

Ratio Ki | Compound
297 | Clc1ccc(N2CCN(CCCCNc3noc(-c4ccccc4)n3)CC2)cc1
7.7 and 4.4 | Clc1ccc(N2CCN(CCCCNc3noc(-c4ccccc4)n3)CC2)c(Cl)c1 [listing 1 of 3 here]

biological target: T2, D(3) dopamine receptor (Homo sapiens, UniProt P35462); assay: Displacement of [3H]-sulpiride from human dopamine D3 receptor expressed in HEK293 cells at 1 uM after 150 mins by liquid scintillation counting; type: cell-based; summary of the method: as §1
T2 sequence (P35462 whole entry): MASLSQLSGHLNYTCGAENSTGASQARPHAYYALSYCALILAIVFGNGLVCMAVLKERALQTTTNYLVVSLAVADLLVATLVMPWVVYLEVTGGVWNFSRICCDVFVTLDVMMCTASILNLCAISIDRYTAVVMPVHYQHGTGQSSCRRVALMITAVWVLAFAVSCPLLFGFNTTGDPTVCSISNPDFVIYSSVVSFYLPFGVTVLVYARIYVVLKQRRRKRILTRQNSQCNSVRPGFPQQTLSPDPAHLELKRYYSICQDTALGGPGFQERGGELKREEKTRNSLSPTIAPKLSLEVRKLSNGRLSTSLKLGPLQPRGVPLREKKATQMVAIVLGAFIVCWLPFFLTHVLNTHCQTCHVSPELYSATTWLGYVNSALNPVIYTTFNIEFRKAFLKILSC

inhibition | Compound
22.1% | CCCN(CCCCN1CCN(c2cccc(Cl)c2Cl)CC1)c1noc(-c2ccccc2)n1
3.2% | CCCN(CCCCN1CCN(c2ccccc2F)CC1)c1noc(-c2ccccc2)n1
9.7% | CCCN(CCCCN1CCN(c2cccc(C(F)(F)F)c2)CC1)c1noc(-c2ccccc2)n1
15.1% | CCCN(CCCCN1CCN(c2ccc(Cl)cc2Cl)CC1)c1noc(-c2ccccc2)n1

biological target: T1, D(2) dopamine receptor; assay: Displacement of [3H]-sulpiride from human dopamine D2 receptor expressed in HEK293 cells after 150 mins by liquid scintillation counting; type: cell-based
Summary of the method: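 HEK293 cells grown in MEM with 10% FBS and penicillin/streptomycin, PEI-transfected with human D2R plasmid (medium changed at 4 h, grown 24 h), then seeded and cultured overnight. Rinsed with ice-cold serum-free MEM, incubated with 2.2 nM [³H]-sulpiride plus varying ligand concentrations at 4 °C for 150 min. Washed three times in ice-cold MEM/10 mM HEPES pH 7.4, lysed in 1% SDS, scintillation counted. IC50 came from nonlinear regression curve fits.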

Ki | Compound
6.23 µM | Clc1ccc(N2CCN(CCCCNc3noc(-c4ccccc4)n3)CC2)c(Cl)c1 [listing 2 of 3 here]
79.6 µM | Clc1ccc(N2CCN(CCCCNc3noc(-c4ccccc4)n3)CC2)cc1
1.29 µM | Clc1ccc(N2CCN(CCCCNc3noc(-c4ccccc4)n3)CC2)c(Cl)c1 [listing 3 of 3 here]
> 23.9 µM | O=C(NCCCCN1CCN(c2ccc(Cl)cc2Cl)CC1)c1cc2ccccc2[nH]1

biological target: T2, D(3) dopamine receptor; assay: Displacement of [3H]-sulpiride from human dopamine D3 receptor expressed in HEK293 cells after 150 mins by liquid scintillation counting; type: cell-based

Ki | Compound
0.81 µM | Clc1ccc(N2CCN(CCCCNc3noc(-c4ccccc4)n3)CC2)c(Cl)c1 [listing 2 of 3 here]
0.27 µM | Clc1ccc(N2CCN(CCCCNc3noc(-c4ccccc4)n3)CC2)cc1
0.29 µM | Clc1ccc(N2CCN(CCCCNc3noc(-c4ccccc4)n3)CC2)c(Cl)c1 [listing 3 of 3 here]

biological target: T2, D(3) dopamine receptor; assay: Displacement of [3H]-sulpiride from human dopamine D3 receptor expressed in HEK293 cells at 0.1 uM after 150 mins by liquid scintillation counting; type: cell-based; summary of the method: as §1

inhibition | Compound
9.5% and 14.8% | Clc1ccc(N2CCN(CCCCNc3noc(-c4ccccn4)n3)CC2)c(Cl)c1
4.2% and 7.7% | COc1ccccc1-c1nc(NCCCCN2CCN(c3ccc(Cl)cc3Cl)CC2)no1
35.3% | FC(F)(F)c1cccc(N2CCN(CCCCNc3noc(-c4ccccc4)n3)CC2)c1
36.6% and 11.8% | N#Cc1ccc(-c2nc(NCCCCN3CCN(c4ccc(Cl)cc4Cl)CC3)no2)cc1
50.7% | Fc1ccccc1N1CCN(CCCCNc2noc(-c3ccccc3)n2)CC1
33.8% and 16.6% | Clc1ccc(-c2nc(NCCCCN3CCN(c4ccc(Cl)cc4Cl)CC3)no2)cc1
14.2% | Clc1ccc(N2CCN(CCCCNc3noc(-c4ccc(Br)cc4)n3)CC2)c(Cl)c1
37% and 41.5% | Clc1cccc(-c2nc(NCCCCN3CCN(c4ccc(Cl)cc4Cl)CC3)no2)c1

From ChEMBL document CHEMBL3739355, “Design, synthesis and evaluation of bitopic arylpiperazinephenyl-1,2,4-oxadiazoles as preferential dopamine D3 receptor ligands” (Bioorg Med Chem, 2016)
